{"source": "paper PMC7611434", "about": "(Bioorganic chemistry, 2020)", "key": {"[1]": {"system": "RUMH cells (renal cell carcinoma, c-MET-overexpressing)", "experiment": "cytotoxicity assay", "assay_type": "cell-based, human", "settings": "for pIC50: read-out: IC50 cytotoxicity; for cytotoxic activity under hypoxia vs normoxia: 72 h, 1 % O2 vs 21 % O2", "method_in_brief": "(§1)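 MTT (EZ4U) viability in H1993 or in-house-established RUMH cells in RPMI 1640 with 10% FCS. Cells were seeded at 3-6x10³/well and recovered 24 h, then given increasing concentrations of test compound (final DMSO <1%). Exposure was 24 h or 72 h at 21% O₂ (normoxia) or 1% O₂ (hypoxia). IC50 came from full dose-response curves; one representative experiment in triplicate, mean ± SD.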"}, "[2]": {"system": "H2228 cells (non-small cell lung cancer, ALK-dependent)", "experiment": "cytotoxicity assay", "assay_type": "cell-based, human", "settings": "for cytotoxic activity under hypoxia vs normoxia: H2228, 72 h, 1 % O2 vs 21 % O2; for pIC50: read-out: IC50 cytotoxicity"}, "[3]": {"system": "H1993 cells (non-small cell lung cancer, c-MET-dependent)", "experiment": "cytotoxicity assay", "assay_type": "cell-based, human", "settings": "for cytotoxic activity under hypoxia vs normoxia: H1993, 72 h, 1 % O2 vs 21 % O2; for pIC50: read-out: IC50 cytotoxicity", "method_in_brief": "as §1"}, "[4]": {"system": "H1993 tumor cell proliferation (Ki-67)", "experiment": "H1993 xenograft, immunohistochemistry of Ki-67 and tumor histology", "assay_type": "in vivo, SCID mice", "settings": "24 h"}, "solubility in PBS": {"experiment": "solubility in PBS", "assay_type": "physicochemical"}, "stability down to pH 1": {"experiment": "stability down to pH 1", "assay_type": "physicochemical", "settings": "down to pH 1, 24 h, 37 °C; data not shown"}, "ALK": {"system": "ALK", "settings": "cell-free kinase assay"}, "[5]": {"system": "HLF (fibroblasts from human lung)", "experiment": "cytotoxicity in non-malignant cells", "assay_type": "cell-based", "settings": "normoxic, 72 h", "method_in_brief": "(§2)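 Non-malignant HACAT keratinocytes or HLF lung fibroblasts in RPMI 1640 with 10% FCS, under normoxia (37 °C, 21% O₂, 5% CO₂). Cells were seeded at 3-6x10³/well and recovered 24 h. They were then exposed for 72 h to increasing concentrations of test compound diluted from DMSO stock (final DMSO <1%). Viability was read by MTT (EZ4U), with IC50 fitted from full dose-response curves.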"}, "c-MET": {"system": "c-MET", "settings": "cell-free kinase assay"}, "[6]": {"system": "HACAT (keratinocytes from human skin)", "experiment": "cytotoxicity in non-malignant cells", "assay_type": "cell-based", "settings": "normoxic, 72 h", "method_in_brief": "as §2"}, "ERK 1/2 phosphorylation": {"system": "ERK 1/2 phosphorylation", "experiment": "Western blot of ERK 1/2 phosphorylation in H1993 cells", "assay_type": "cell-based, human", "settings": "H1993, 24 h", "method_in_brief": "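H1993 cells in RPMI 1640 with 10% FCS were plated at 8x10⁵ cells/dish and allowed 24 h recovery. They were exposed for 24 h to DMSO-diluted test compound (final DMSO <1%) at 21% or 1% O₂. Lysates were run on SDS-PAGE/PVDF and probed for p-ERK 1/2 (Thr202/Tyr204), ERK 1/2 and β-actin (all 1:1000), with HRP secondaries at 1:10000. Read-out: p-ERK/ERK ratio after β-actin normalisation.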"}, "[7]": {"experiment": "stability assay in buffer, medium and serum", "assay_type": "in vitro ADME", "settings": "pure serum (FCS), 37 °C, up to 72 h"}, "[8]": {"target": "c-MET phosphorylation in H1993 tumor tissue (Homo sapiens, UniProt P08581)", "sequence (P08581 25-1390)": "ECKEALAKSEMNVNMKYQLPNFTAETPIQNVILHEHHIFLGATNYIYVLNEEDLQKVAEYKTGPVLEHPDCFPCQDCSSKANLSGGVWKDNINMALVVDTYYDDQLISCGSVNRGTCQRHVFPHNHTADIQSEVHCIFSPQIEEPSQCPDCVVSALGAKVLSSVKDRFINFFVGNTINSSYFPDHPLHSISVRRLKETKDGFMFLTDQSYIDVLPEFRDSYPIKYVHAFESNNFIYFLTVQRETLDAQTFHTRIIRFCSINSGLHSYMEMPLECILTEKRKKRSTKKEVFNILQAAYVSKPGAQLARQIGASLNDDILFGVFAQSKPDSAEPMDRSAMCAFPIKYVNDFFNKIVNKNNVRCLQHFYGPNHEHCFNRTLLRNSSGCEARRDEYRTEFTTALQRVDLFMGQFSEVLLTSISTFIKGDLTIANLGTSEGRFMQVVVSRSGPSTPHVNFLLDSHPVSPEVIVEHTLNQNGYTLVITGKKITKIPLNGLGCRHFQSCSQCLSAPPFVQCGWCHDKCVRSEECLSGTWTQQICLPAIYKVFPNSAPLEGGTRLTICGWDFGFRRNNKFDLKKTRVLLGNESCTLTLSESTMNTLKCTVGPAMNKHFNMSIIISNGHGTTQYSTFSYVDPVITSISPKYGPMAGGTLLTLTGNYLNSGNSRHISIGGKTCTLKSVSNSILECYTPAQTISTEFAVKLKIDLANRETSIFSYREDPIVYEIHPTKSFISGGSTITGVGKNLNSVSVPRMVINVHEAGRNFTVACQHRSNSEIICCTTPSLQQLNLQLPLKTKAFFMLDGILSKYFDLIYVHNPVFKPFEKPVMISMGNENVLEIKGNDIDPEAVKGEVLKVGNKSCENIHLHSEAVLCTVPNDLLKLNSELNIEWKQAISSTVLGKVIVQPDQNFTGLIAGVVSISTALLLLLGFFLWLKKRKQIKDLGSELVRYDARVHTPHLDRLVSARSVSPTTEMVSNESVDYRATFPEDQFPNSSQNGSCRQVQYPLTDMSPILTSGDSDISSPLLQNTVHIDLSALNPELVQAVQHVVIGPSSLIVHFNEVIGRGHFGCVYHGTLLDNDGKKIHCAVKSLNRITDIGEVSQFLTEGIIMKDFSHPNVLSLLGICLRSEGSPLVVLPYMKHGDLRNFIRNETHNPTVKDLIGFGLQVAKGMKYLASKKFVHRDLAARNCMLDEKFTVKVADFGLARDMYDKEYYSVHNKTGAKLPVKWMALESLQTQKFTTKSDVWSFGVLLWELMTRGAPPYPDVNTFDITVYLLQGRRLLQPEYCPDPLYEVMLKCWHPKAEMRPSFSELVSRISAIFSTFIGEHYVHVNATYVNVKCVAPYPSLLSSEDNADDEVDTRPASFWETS", "experiment": "H1993 xenograft, immunohistochemistry of p-c-MET", "assay_type": "in vivo", "settings": "24 h, H1993 s.c. in SCID mice"}, "[9]": {"target": "nitroreductase enzyme (E. coli) (Escherichia coli, UniProt P38489)", "sequence (P38489 whole entry)": "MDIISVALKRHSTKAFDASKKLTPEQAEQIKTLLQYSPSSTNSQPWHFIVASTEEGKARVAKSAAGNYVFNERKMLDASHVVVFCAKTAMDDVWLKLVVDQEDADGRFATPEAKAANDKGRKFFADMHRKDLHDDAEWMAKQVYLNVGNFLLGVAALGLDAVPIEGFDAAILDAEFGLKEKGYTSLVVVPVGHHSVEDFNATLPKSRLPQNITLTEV", "settings": "nitroreductase + NADH, pH 7.4, 37 °C, HPLC; for conversion of prodrug by nitroreductase: after 10 min"}, "c-MET phosphorylation": {"target": "c-MET phosphorylation (Homo sapiens, UniProt P08581)", "sequence (P08581 25-1390)": "as the sequence (P08581 25-1390) above", "experiment": "Western blot of c-MET phosphorylation in H1993 cells", "assay_type": "cell-based", "settings": "H1993, 24 h"}, "[10]": {"settings": "RUMH, 24 h treatment, MTT, 1 % O2 or 21 % O2"}, "[11]": {"settings": "H2228, 24 h treatment, MTT, 1 % O2 or 21 % O2"}, "[12]": {"settings": "H1993, 24 h treatment, MTT, 1 % O2 or 21 % O2"}}, "note": "pIC50: −log10 of the molar value. Read-outs that look alike come from different tables or passages of the source."}
{"smiles": "Cn1c(COP(=O)(NCCBr)NCCBr)cnc1[N+](=O)[O-]", "note": "[TH-302, reference compound]", "values": [{"measurement": "pIC50", "setting": "[1]; Homo sapiens, 24 h", "value": "< 4.60"}, {"measurement": "cytotoxic activity under hypoxia vs normoxia", "setting": "[1]; RUMH", "value": "significant anticancer activity under low oxygen levels"}, {"measurement": "cytotoxic activity under hypoxia vs normoxia", "setting": "[2]", "value": "significant anticancer activity under low oxygen levels"}, {"measurement": "pIC50", "setting": "[2]; Homo sapiens, NCI-H2228, 24 h", "value": "< 4.60"}, {"measurement": "cytotoxic activity under hypoxia vs normoxia", "setting": "[3]", "value": "significant anticancer activity under low oxygen levels"}, {"measurement": "pIC50", "setting": "[3]; Homo sapiens, NCI-H1993, 24 h", "value": "< 4.60"}]}
{"smiles": "C[C@@H](Oc1cc(-c2cnn(C3CCNCC3)c2)cnc1N)c1c(Cl)ccc(F)c1Cl", "note": "[crizotinib, reference compound]", "values": [{"measurement": "pIC50", "setting": "[1]; Homo sapiens, 24 h", "value": "~4.70"}, {"measurement": "Ki-67 expression in tumor tissue", "setting": "[4]; 50 mg/kg p.o., H1993 s.c. in SCID mice", "value": "slight impact"}, {"measurement": "solubility", "setting": "solubility in PBS; phosphate-buffered saline", "value": "< 0.5", "unit": "mg/mL"}, {"measurement": "pIC50", "setting": "[3]; Homo sapiens, NCI-H1993, 24 h", "value": "~4.70"}]}
{"smiles": "C[C@@H](Oc1cc(-c2cnn(C3CCNCC3)c2)cnc1NC(=O)OCc1cnc([N+](=O)[O-])n1C)c1c(Cl)ccc(F)c1Cl", "note": "[prodrug A, (1-methyl-2-nitro-1H-imidazol-5-yl)methyl (R)-(3-(1-(2,6-dichloro-3-fluorophenyl)ethoxy)-5-(1-(piperidin-4-yl)-1H-pyrazol-4-yl)pyridin-2-yl)carbamate*1.5TFA]", "values": [{"measurement": "stability at low pH", "setting": "stability down to pH 1", "value": "confirmed the stability"}, {"measurement": "lower inhibitory potential compared to crizotinib (IC50 ratio)", "setting": "ALK", "value": 42, "unit": "fold"}, {"measurement": "activity against non-malignant cells in comparison to free crizotinib", "setting": "[5]", "value": "distinctly reduced activity"}, {"measurement": "cytotoxic activity under hypoxia vs normoxia", "setting": "[1]; RUMH", "value": "promising hypoxia-mediated activity"}, {"measurement": "pIC50", "setting": "[1]; [10]", "value": "< 4.60"}, {"measurement": "cell proliferation (Ki-67) in tumor tissue", "setting": "[4]; 38.5 mg/kg i.v., single dose, H1993 s.c. in SCID mice", "value": "inhibition of cell proliferation"}, {"measurement": "tumor histology (tumor:stroma ratio)", "setting": "[4]; 38.5 mg/kg i.v., single dose, data not shown", "value": "reduction of the tumor:stroma ratio"}, {"measurement": "Ki-67 expression in tumor tissue", "setting": "[4]; 89.2 mg/kg p.o., H1993 s.c. in SCID mice", "value": "did not significantly change"}, {"measurement": "lower inhibitory potential compared to crizotinib (IC50 ratio)", "setting": "c-MET", "value": 33, "unit": "fold"}, {"measurement": "activity against non-malignant cells in comparison to free crizotinib", "setting": "[6]", "value": "distinctly reduced activity"}, {"measurement": "cytotoxic activity under hypoxia vs normoxia", "setting": "[2]", "value": "similarly active"}, {"measurement": "pIC50", "setting": "[2]; [11]", "value": "< 4.60"}, {"measurement": "inhibition of ERK 1/2 phosphorylation signal", "setting": "ERK 1/2 phosphorylation; hypoxia (1 % O2), 5 μM", "value": "~ 60%"}, {"measurement": "inhibition of ERK 1/2 phosphorylation signal", "setting": "ERK 1/2 phosphorylation; hypoxia (1 % O2), 10 μM", "value": "~ 80%"}, {"measurement": "inhibition of ERK 1/2 phosphorylation signal", "setting": "ERK 1/2 phosphorylation; normoxia (21 % O2), 5 μM", "value": "< 10", "unit": "%"}, {"measurement": "stability in pure serum", "setting": "[7]", "value": "no significant degradation"}, {"measurement": "c-MET phosphorylation in tumor tissue", "setting": "[8]; 38.5 mg/kg i.v., single dose", "value": "significant inhibition"}, {"measurement": "level of p-c-MET in tumor tissue", "setting": "[8]; 89.2 mg/kg p.o.", "value": "did not significantly change"}, {"measurement": "solubility", "setting": "solubility in PBS; phosphate-buffered saline (PBS), room temperature", "value": "> 20", "unit": "mg/mL"}, {"measurement": "release of crizotinib as main product", "setting": "[9]", "value": "about 80%"}, {"measurement": "conversion of prodrug by nitroreductase", "setting": "[9]", "value": "complete conversion"}, {"measurement": "inhibition of c-MET phosphorylation", "setting": "c-MET phosphorylation; hypoxia (1 % O2), 5 μM", "value": 40, "unit": "%"}, {"measurement": "inhibition of c-MET phosphorylation", "setting": "c-MET phosphorylation; hypoxia (1 % O2), 10 μM", "value": 70, "unit": "%"}, {"measurement": "inhibition of c-MET phosphorylation", "setting": "c-MET phosphorylation; normoxia (21 % O2), up to 10 μM", "value": "< 10", "unit": "%"}, {"measurement": "cytotoxic activity under hypoxia vs normoxia", "setting": "[3]", "value": "promising hypoxia-mediated activity"}, {"measurement": "pIC50", "setting": "[3]; [12]", "value": "< 4.60"}]}
{"smiles": "C[C@@H](Oc1cc(-c2cnn(C3CCNCC3)c2)cnc1NCc1cnc([N+](=O)[O-])n1C)c1c(Cl)ccc(F)c1Cl", "note": "[prodrug B, (R)-3-(1-(2,6-dichloro-3-fluorophenyl)ethoxy)-N-((1-methyl-2-nitro-1H-imidazol-5-yl)methyl)-5-(1-(piperidin-4-yl)-1H-pyrazol-4-yl)pyridin-2-amine *2TFA]", "values": [{"measurement": "lower inhibitory potential compared to crizotinib (IC50 ratio)", "setting": "ALK", "value": "> 143", "unit": "fold"}, {"measurement": "IC50 cytotoxicity", "setting": "[1]; [10]", "value": "distinct anticancer activity in a range similar to crizotinib"}, {"measurement": "lower inhibitory potential compared to crizotinib (IC50 ratio)", "setting": "c-MET", "value": 64, "unit": "fold"}, {"measurement": "IC50 cytotoxicity", "setting": "[2]; [11]", "value": "distinct anticancer activity in a range similar to crizotinib"}, {"measurement": "release of crizotinib as main product", "setting": "[9]", "value": "no formation of crizotinib"}, {"measurement": "conversion of prodrug by nitroreductase", "setting": "[9]", "value": "could not be activated"}, {"measurement": "IC50 cytotoxicity", "setting": "[3]; [12]", "value": "distinct anticancer activity in a range similar to crizotinib"}]}
